The source made the active and inactive calls. No cut-off for these calls is given here.
Tested on: Human immunodeficiency virus 1
Assay: Antiviral activity against HIV1 in human MT4 cells assessed as prevention of virus-induced cytopathogenicity
Type: functional, organism-based
In short: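 MT-4 cells, 1 × 10⁴ per well, with serial compound dilutions from a 100 mM DMSO stock. Infected with HIV-1 at 100 CCID50. Four-day incubation at 37 °C, then viable cells measured by MTT. Read-out is inhibition of virus-induced cytopathogenicity, assessed at non-cytotoxic concentrations.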

For `CC(=O)C(=CN1CCNC1=S)C(C)=O`, the Activity was “inactive”.
